Data taken from publication PMC3398233 (Chemical Research in Toxicology, 2012).
Converted amounts (≈) assume the structure as drawn. “And” between values parts separate entries of the source, which are not always exact repeats. Identical values can stand only once.

Key:
[1] = test system: PCE; assay: DEHP hydrolysis to MEHP by PCE; format: in vitro ADME, porcine; settings: 127 vs 1.08 pmol min^-1 mg protein^-1
[2] = test system: PCE; settings: DEHP 50 μM; cited from earlier work
[3] = test system: hepatic porcine carboxylesterase; assay: Metabolism in purified hepatic porcine carboxylesterase; format: in vitro ADME; settings: Michaelis-Menten model, 10-min incubations
[4] = test system: fathead minnows (Pimephales promelas); settings: dietary exposure to commercial mixture containing TBB and TBPH; cited from earlier work
[5] = cited from earlier work
[6] = Solubility limit of TBB in incubation buffer; format: physicochemical; settings: potassium phosphate buffer, pH 7.4
Outline: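 Practical upper limit judged from kinetics incubations in 100 mM potassium phosphate (pH 7.4), glass tubes, shaking at 37°C, 10 min, nine concentrations 0.0078–31.1 μM. Dosing concentrations checked by LC/MS/MS (negative APCI, C18 column, isocratic 98% methanol). Limit taken as the highest concentration without unacceptably high variability in measured substrate concentration.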

[7] = TBB/TBPH metabolism in human liver microsomes; format: in vitro ADME
[8] = Phase II metabolism; format: in vitro ADME, human; settings: cytosol, 90 min; for Phase II metabolites detected (sulfation, glutathione conjugation): PAPS or reduced glutathione; for loss of parent compound during Phase II incubation: sulfation / glutathione cofactors
[9] = Phase II metabolism; format: in vitro ADME, human; settings: HLM; for Phase II metabolites detected (glucuronidation): 2 mM UDPGA, alamethicin, MgCl2, 90 min; for loss of parent compound during Phase II incubation: glucuronidation cofactors, 90 min

CCCCC(CC)COC(=O)c1ccccc1C(=O)OCC(CC)CCCC (stereo not drawn) [DEHP, bis(2-ethylhexyl) phthalate]
DEHP hydrolysis rate relative to TBPH hydrolysis rate in PCE [1]: approximately 100 times
MEHP formation rate from DEHP in PCE [2]: 127 pmol min^-1 mg protein^-1

CCCCC(CC)COC(=O)c1cc(Br)c(Br)c(Br)c1Br (stereo not drawn) [TBB, 2-ethylhexyl-2,3,4,5-tetrabromobenzoate]
Vmax for TBBA formation in PCE [3]: 24.4 ± 2.6 nmol min^-1 mg protein^-1
Km ([3]; read-out: Km for TBBA formation in PCE): 9.3 µM and ~10 µM
metabolism in fathead minnows [4]: metabolized to form unidentified brominated metabolites
estimated log KOW [5]: 8.8
solubility [6]: ~30 µM (≈ 16.5 µg/mL)
decrease of TBB during incubation (amount) ([7]; 60-min incubation, HLM 40 μg protein mL^-1, TBB 27.1 ± 1.3 μM): ~2.9 nmol
reduction in the concentration of TBB ([7]; 60-min incubations with HLM, metabolite identification, GC/MS): 79.9 ± 4.6%
Vmax for TBBA formation in HLM ([7]; Michaelis-Menten model, 10-min incubations, 40 μg protein mL^-1, TBB 0.0078–31.1 μM): 0.644 ± 0.144 nmol min^-1 mg protein^-1
effect of NADPH on the formation rate of TBBA ([7]; NADPH 0, 0.3, 3.0 and 30 mM, data not shown): did not significantly affect
Km at 10 min ([7]; both, human, pH 7.4, Km for TBBA formation in HLM, Michaelis-Menten model, 10-min incubations, 40 μg protein mL^-1, TBB 0.0078–31.1 μM): 11.1 ± 3.9 µM
Km ([7]; read-out: Km for TBBA formation in HLM, Michaelis-Menten model, 10-min incubations, 40 μg protein mL^-1, TBB 0.0078–31.1 μM): ~10 µM

O=C(O)c1cc(Br)c(Br)c(Br)c1Br [TBBA, 2,3,4,5-tetrabromobenzoic acid]
Phase II metabolites detected (sulfation, glutathione conjugation) [8]: no Phase II metabolites were detected
loss of parent compound during Phase II incubation [8]: no significant losses
Phase II metabolites detected (glucuronidation) [9]: no Phase II metabolites were detected
loss of parent compound during Phase II incubation [9]: no significant losses

CCCCC(CC)COC(=O)c1c(Br)c(Br)c(Br)c(Br)c1C(=O)O (stereo not drawn) [TBMEHP, mono(2-ethylhexyl) 2,3,4,5-tetrabromophthalate]
Phase II metabolites detected (sulfation, glutathione conjugation) [8]: no Phase II metabolites were detected
loss of parent compound during Phase II incubation [8]: no significant losses
Phase II metabolites detected (glucuronidation) [9]: no Phase II metabolites were detected
loss of parent compound during Phase II incubation [9]: no significant losses
